Assay results reported in article PMC8068092 (Molecular pharmaceutics, 2020).

Legend:
[1] = tested on: MDA-MB-468 cells (mtp53 R273H) compared to MCF7 cells (wtp53); test: Cy5p53Tet cellular uptake by live cell imaging; format: cell-based, human; conditions: 500 nM, 2 h incubation, 37 °C; confocal microscopy, Nikon Element analysis, at least 200 cells per sample
[2] = tested on: MDA-MB-468 cells (mtp53) compared to MCF7 cells (wtp53); test: Cy5p53Tet cellular uptake by flow cytometry; format: cell-based, human; conditions: 2 h, 37 °C
Outline: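 MCF7 and MDA-MB-468 cells in DMEM with 10% FBS, seeded at 5 × 10^5 per well and held at 37 °C overnight. Medium swapped for vehicle, 100 or 500 nM Cy5-peptide for 2 h at 37 °C. Cells washed, trypsinized, pelleted and resuspended in PBS. 2 × 10^4 events per sample; geometric MFI taken.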

[3] = tested on: MCF-10A nonmalignant human mammary epithelial cells (wtp53); test: Peptide cytotoxicity assay; format: cell-based; conditions: 500 nM Cy5p53Tet, 24 h, three independent experiments
MCF7 cells (wtp53) = test: Peptide cytotoxicity assay; format: cell-based, human; conditions: 500 nM Cy5p53Tet, 24 h, three independent experiments
Outline: (§1)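 Cells (1.25 × 10^5, 12-well) seeded the day before at 37 °C, then given 500 nM Cy5-peptide for 24 h. MTT (5 mg/mL solution) added for 1 h at 37 °C. Product dissolved in 0.04 N HCl/isopropanol, 5 min in the dark at room temperature. Absorbance read at 550 nm minus 620 nm background. Three independent experiments; mean ± SEM, t-test.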

[4] = tested on: MDA-MB-468 cells (mtp53 R273H); test: Peptide cytotoxicity assay; format: cell-based, human; conditions: 500 nM Cy5p53Tet, 24 h, three independent experiments
Outline: as §1

[5] = tested on: HCC70 cells (mtp53 R248Q); test: Peptide cytotoxicity assay; format: cell-based, human; conditions: 500 nM Cy5p53Tet, 24 h, three independent experiments
Outline: as §1

[6] = tested on: MDA-MB-468 (mtp53 R273H) and MCF7 (wtp53) xenografts; test: NIRF imaging in mice bearing bilateral MCF7/MDA-MB-468 xenografts; format: in vivo, mouse
[7] = tested on: MDA-MB-468 shp53 cells (mtp53 R273H knockdown); test: Cy5p53Tet uptake with and without shRNA depletion of mtp53; format: cell-based, human; conditions: 500 nM; for Reduction of Cy5p53Tet signal (relative ROI intensity) on depletion of mtp53: knockdown vs control
Outline: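 MDA-MB-468 shp53 knockdown induced with 8 μg/mL doxycycline for 7 days; p53 depletion checked by Western blot. Cells seeded at 2 × 10^5 per well 1 day before, then given 500 nM Cy5-peptide at 37 °C for 30 min, 2 h, 4 h or 24 h. Peptide removed, cells PBS-washed, Hoechst-stained (1 μg/mL, 5 min), confocal Z-stacks at 60×. Three independent experiments; mean + SEM, two-tailed t-test.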

[8] = after intravenous administration, IVIS Spectrum

H-CysCy5-RKKRRQRRGEYFTLQIRGRER-FEMFRELNEALELK-OH [Cy5p53Tet]
Uptake of Cy5p53Tet in MDA-MB-468 cells compared to MCF7 cells [1]: twofold higher uptake | Geometric MFI, fold more uptake in MDA-MB-468 than in MCF7 cells ([2]; 100 nM Cy5p53Tet): 1.58 fold | Geometric MFI, fold more uptake in MDA-MB-468 than in MCF7 cells ([2]; 500 nM Cy5p53Tet): 1.65 fold | Reduction of mitochondrial activity (MTT) [3]: No significant reduction of mitochondrial activity | Reduction of mitochondrial activity (MTT) (MCF7 cells (wtp53)): 9.8% | Reduction of mitochondrial activity (MTT) [4]: 10.6% | Reduction of mitochondrial activity (MTT) [5]: 13.6% | In vivo NIRF signal in MCF7 tumors [6, 8]: no signal was present | In vivo NIRF signal in MDA-MB-468 tumors [6, 8]: clearly observed | Signal in healthy tissues (whole-body and resected tissue images) ([6]; liver, large intestines, small intestines, three mice): significantly high levels of the signal in several healthy tissues | Reduction of Cy5p53Tet signal (relative ROI intensity) on depletion of mtp53 ([7]; 30 min incubation): 61% | Reduction of Cy5p53Tet signal (relative ROI intensity) on depletion of mtp53 ([7]; 2 h incubation): 63% | Reduction of Cy5p53Tet signal (relative ROI intensity) on depletion of mtp53 ([7]; 4 h incubation): 67% | Difference of Cy5p53Tet signal between knockdown and control cells ([7]; 24 h incubation): no statistically significant difference
